Data as given in ChEMBL document CHEMBL1145034.
Each block holds one compound with its values, some of them ahead of it.

Legend:
[1] = species on record: Rattus norvegicus; experiment: Hydrolytic activity against esterase with hepatic microsomes relative to E16-1,2; settings: Liver
[2] = molecular target: T1, Estrogen receptor (Mus musculus) (UniProt O08537+P19785); experiment: Vaginal activity relative to estradiol (E2); type: functional
Outline: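 Female CD-1 mice ovariectomized; 1 week later, compound instilled intravaginally in 10 μL sesame oil. Vaginal reductase induction measured and compared with 50 pg E2. n = 5–6 per group, at least two separate occasions.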

[3] = molecular target: T2, Estrogen receptor (Rattus norvegicus) (UniProt P06211+Q62986); experiment: In vivo uterotropic activity at 100 ug subcutaneous dose in immature rats as ng estradiol dose for equivalent effect; type: functional, organism-based
Outline: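 Immature (22-day) female Sprague–Dawley rats given daily subcutaneous injections in 0.1 mL sesame oil for 3 days, 100 μg total dose; controls received oil. Uteri removed, blotted and weighed on day 4. Compared with 5 ng E2 run concurrently; n = 5, usually 2 separate experiments.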

[4] = molecular target: T2, Estrogen receptor (Rattus norvegicus); experiment: Uterotropic activity relative to estradiol (E2); type: functional, tissue-based; settings: Uterus
Outline: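 Immature female Sprague–Dawley rats, 22 days old, injected subcutaneously once a day for 3 days with test steroid in 0.1 mL sesame oil, 100 µg total dose; sesame oil controls; 5 ng E2 total run concurrently as reference. Uteri removed on day 4, blotted and weighed. n = 5, usually 2 separate experiments; activity expressed relative to E2.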

[5] = molecular target: T1, Estrogen receptor (Mus musculus); experiment: In vivo vaginal activity in ovariectomised mice at 50 ng vaginal dose as pg estradiol dose for equivalent effect
[6] = molecular target: Estrogen receptor beta (Homo sapiens) (UniProt Q92731); experiment: Binding of […] to human estrogen receptor beta ligand binding domain expressed in Escherichia coli
Outline: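 Competitive binding against [3H]E2 using lysates of E. coli expressing human ERβ LBD (M214–Q530); incubated overnight at 0–2 °C. Result given as RBA versus E2 (E2 = 100); mean of 3 experiments, each in duplicate.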

Chain of Estrogen receptor beta (Homo sapiens) (Q92731 whole entry, the tested form may be a part): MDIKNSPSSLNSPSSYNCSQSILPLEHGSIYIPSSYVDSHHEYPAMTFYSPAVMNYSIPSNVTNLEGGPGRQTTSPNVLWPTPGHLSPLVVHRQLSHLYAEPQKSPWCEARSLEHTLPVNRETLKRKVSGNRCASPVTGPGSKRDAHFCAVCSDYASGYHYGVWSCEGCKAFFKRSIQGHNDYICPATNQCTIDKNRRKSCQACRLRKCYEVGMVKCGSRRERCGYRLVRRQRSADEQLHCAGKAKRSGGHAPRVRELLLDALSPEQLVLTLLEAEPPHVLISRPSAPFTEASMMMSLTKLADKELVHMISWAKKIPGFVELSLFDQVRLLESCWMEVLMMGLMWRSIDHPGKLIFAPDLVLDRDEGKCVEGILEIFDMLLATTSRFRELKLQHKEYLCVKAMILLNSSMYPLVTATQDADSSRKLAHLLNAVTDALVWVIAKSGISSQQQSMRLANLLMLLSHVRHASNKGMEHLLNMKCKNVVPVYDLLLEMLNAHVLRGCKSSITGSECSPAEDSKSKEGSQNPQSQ
T1 sequence (O08537 whole entry, looked up): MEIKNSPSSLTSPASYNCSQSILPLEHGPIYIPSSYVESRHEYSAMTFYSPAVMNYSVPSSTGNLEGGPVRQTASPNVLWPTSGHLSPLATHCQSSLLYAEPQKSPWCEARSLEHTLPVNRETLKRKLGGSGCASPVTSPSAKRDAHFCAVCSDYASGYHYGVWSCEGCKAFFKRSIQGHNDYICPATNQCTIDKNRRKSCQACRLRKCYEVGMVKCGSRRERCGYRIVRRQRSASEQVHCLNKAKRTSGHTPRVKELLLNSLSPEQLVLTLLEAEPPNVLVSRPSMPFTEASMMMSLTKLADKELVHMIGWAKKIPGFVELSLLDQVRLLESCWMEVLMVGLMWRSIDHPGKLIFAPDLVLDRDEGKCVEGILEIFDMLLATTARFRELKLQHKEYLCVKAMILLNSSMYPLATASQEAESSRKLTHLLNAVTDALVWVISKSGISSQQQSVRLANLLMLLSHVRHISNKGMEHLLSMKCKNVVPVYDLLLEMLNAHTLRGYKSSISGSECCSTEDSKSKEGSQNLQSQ
T1 sequence (P19785 whole entry, looked up): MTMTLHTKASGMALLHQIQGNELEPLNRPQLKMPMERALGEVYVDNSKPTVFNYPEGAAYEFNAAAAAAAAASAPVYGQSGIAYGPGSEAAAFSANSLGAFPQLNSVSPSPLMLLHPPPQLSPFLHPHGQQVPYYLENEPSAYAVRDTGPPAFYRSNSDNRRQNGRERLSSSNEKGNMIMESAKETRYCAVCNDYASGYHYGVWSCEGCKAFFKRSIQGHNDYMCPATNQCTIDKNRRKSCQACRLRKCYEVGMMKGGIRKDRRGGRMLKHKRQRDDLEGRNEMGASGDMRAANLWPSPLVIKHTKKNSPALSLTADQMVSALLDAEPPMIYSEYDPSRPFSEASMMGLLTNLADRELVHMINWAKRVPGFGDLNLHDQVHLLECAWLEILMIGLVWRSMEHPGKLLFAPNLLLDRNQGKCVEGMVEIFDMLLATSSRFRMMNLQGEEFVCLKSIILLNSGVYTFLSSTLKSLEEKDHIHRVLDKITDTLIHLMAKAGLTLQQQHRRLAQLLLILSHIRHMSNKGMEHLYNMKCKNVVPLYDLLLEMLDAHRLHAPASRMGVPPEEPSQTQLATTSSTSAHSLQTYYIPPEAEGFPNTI

SMILES: C[C@]12CC[C@@H]3c4ccc(O)cc4CC[C@H]3[C@@H]1[C@@H](C(=O)OCCF)C[C@@H]2O
RHA [1]: 4.5%

SMILES: CCOC(=O)CC[C@H]1C[C@H](O)[C@@]2(C)CC[C@@H]3c4ccc(O)cc4CC[C@H]3[C@H]12
RHA [1]: 674%

SMILES: CCCCOC(=O)[C@H]1C[C@H](O)[C@@]2(C)CC[C@@H]3c4ccc(O)cc4CC[C@H]3[C@H]12
RHA [1]: 7%

SMILES: CCOC(=O)C[C@H]1C[C@]2(C)[C@@H](O)CC[C@H]2[C@@H]2CCc3cc(O)ccc3[C@@H]12
Activity [6]: 70
RHA [1]: 152%

SMILES: CCOC(=O)[C@@H]1Cc2cc(O)ccc2[C@H]2CC[C@]3(C)[C@@H](O)CC[C@H]3[C@@H]21
Activity [6]: 9
Vaginal activity [2]: 0.44
Uterotropic activity [3]: 4
Uterotropic activity [4]: 0.04
RHA [1]: 0%
Vaginal activity [5]: 22

SMILES: COC(=O)[C@H]1CC(O)[C@@]2(C)CC[C@@H]3c4ccc(O)cc4CC[C@H]3[C@H]12 (stereo partly specified)
Vaginal activity [2]: 0.38
Uterotropic activity [3]: 0
RHA [1]: 1.7%
Vaginal activity [5]: 19

SMILES: CCCCOC(=O)[C@@H]1Cc2cc(O)ccc2[C@H]2CC[C@]3(C)[C@@H](O)CC[C@H]3[C@@H]21
RHA [1]: 0%

SMILES: COC(=O)CC[C@H]1C[C@H](O)[C@@]2(C)CC[C@@H]3c4ccc(O)cc4CC[C@H]3[C@H]12
RHA [1]: 248%

SMILES: CCCOC(=O)[C@@H]1Cc2cc(O)ccc2[C@H]2CC[C@]3(C)[C@@H](O)CC[C@H]3[C@@H]21
RHA [1]: 0%

SMILES: COC(=O)[C@@H]1Cc2cc(O)ccc2[C@H]2CC[C@]3(C)[C@@H](O)CC[C@H]3[C@@H]21
Vaginal activity [2]: 1
Uterotropic activity [3]: 10.5
Uterotropic activity [4]: 0.11
RHA [1]: 0%
Vaginal activity [5]: 50

SMILES: C[C@]12CC[C@@H]3c4ccc(O)cc4C[C@@H](C(=O)OCCF)[C@H]3[C@@H]1CC[C@@H]2O
RHA [1]: 0%

SMILES: COC(=O)CC[C@H]1C[C@]2(C)[C@@H](O)CC[C@H]2[C@@H]2CCc3cc(O)ccc3[C@@H]12
RHA [1]: 64%

Results, then the compound that gave them:

RHA [1]: 31%
SMILES: COC(=O)C[C@H]1C[C@H](O)[C@@]2(C)CC[C@@H]3c4ccc(O)cc4CC[C@H]3[C@H]12

Vaginal activity [2]: 0.42
Uterotropic activity [3]: 2
Uterotropic activity [4]: 0.02
Vaginal activity [5]: 21
SMILES: C[C@]12CC[C@@H]3c4ccc(O)cc4CC[C@H]3[C@@H]1C[C@@H](C(=O)OCCF)[C@@H]2O

RHA [1]: 0%
SMILES: CCOC(=O)C[C@H]1Cc2cc(O)ccc2[C@H]2CC[C@]3(C)[C@@H](O)CC[C@H]3[C@H]12

RHA [1]: 71%
SMILES: CCOC(=O)C[C@H]1C[C@H](O)[C@@]2(C)CC[C@@H]3c4ccc(O)cc4CC[C@H]3[C@H]12

RHA [1]: 70%
SMILES: CCOC(=O)C[C@@H]1Cc2cc(O)ccc2[C@H]2CC[C@]3(C)[C@@H](O)CC[C@H]3[C@H]12

RHA [1]: 0.4%
SMILES: CC(C)OC(=O)[C@H]1C[C@H](O)[C@@]2(C)CC[C@@H]3c4ccc(O)cc4CC[C@H]3[C@H]12

Vaginal activity [2]: 0.42
Uterotropic activity [3]: 6.5
Uterotropic activity [4]: 0.07
RHA [1]: 106%
Vaginal activity [5]: 21
SMILES: COC(=O)C[C@H]1C[C@]2(C)[C@@H](O)CC[C@H]2[C@@H]2CCc3cc(O)ccc3[C@@H]12

Activity [6]: 64
RHA [1]: 542%
SMILES: CCOC(=O)CC[C@H]1C[C@]2(C)[C@@H](O)CC[C@H]2[C@@H]2CCc3cc(O)ccc3[C@@H]12

Activity [6]: 0.3
RHA [1]: 100%
SMILES: CCOC(=O)[C@@H]1C[C@H]2[C@@H]3CCc4cc(O)ccc4[C@H]3CC[C@]2(C)[C@H]1O

RHA [1]: 7.8%
SMILES: CCCOC(=O)[C@H]1C[C@H](O)[C@@]2(C)CC[C@@H]3c4ccc(O)cc4CC[C@H]3[C@H]12

RHA [1]: 30%
SMILES: COC(=O)C[C@@H]1Cc2cc(O)ccc2[C@H]2CC[C@]3(C)[C@@H](O)CC[C@H]3[C@H]12

Activity [6]: 7
Vaginal activity [2]: 0.42
Uterotropic activity [3]: 0
RHA [1]: 2.3%
Vaginal activity [5]: 21
SMILES: CCOC(=O)[C@H]1C[C@H](O)[C@@]2(C)CC[C@@H]3c4ccc(O)cc4CC[C@H]3[C@H]12

Activity [6]: 100
SMILES: C[C@]12CC[C@@H]3c4ccc(O)cc4CC[C@H]3[C@@H]1CC[C@@H]2O
